# Test system: Bacillus subtilis
# Assay: Antimicrobial activity against Bacillus subtilis at 25 ug/ml by agar plate diffusion technique
# Format: functional
# Details: read-out: IZ
# Outline: (§1)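 Agar plate diffusion against E. coli, P. aeruginosa, S. aureus and B. subtilis, with compounds at 25, 50 and 100 µg/mL. Streptomycin as standard.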
row,Compound,zone of inhibition at 25 µg/mL [mm]
1,CCOC(=O)c1cnn(-c2nc(-c3ccc(OC)cc3)c(C#N)c(=O)n2C)c1N,10.2
2,Cn1c(NN)nc(-c2ccccc2F)c(C#N)c1=O,13.1

# Test system: not listed separately
# Assay: Antioxidant activity assessed as hydrogen peroxide scavenging activity after 10 mins
# Format: functional
# Details: not given
# Outline: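 H2O2 (20 mM) in PBS pH 7.4. 1 mL of sample or ascorbic acid in methanol (12.5–100 µg/mL) added to 2 mL H2O2 solution. A230 read after 10 min. % inhibition = [1 − (Vt/Vc)] × 100. Triplicate, averaged. IC50 derived from % inhibition across concentrations.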
row,Compound,IC50 [µg/mL]
1,CCOC(=O)c1cnn(-c2nc(-c3ccc(OC)cc3)c(C#N)c(=O)n2C)c1N,74
2,Cn1c(NN)nc(-c2ccccc2F)c(C#N)c1=O,49

# Test system: Aspergillus niger
# Assay: Antimicrobial activity against Aspergillus niger at 50 ug/ml by paper disc method
# Format: functional
# Details: read-out: IZ
# Outline: (§2)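 Paper disc method against A. niger and C. albicans, with compounds at 25, 50 and 100 µg/mL. Amphotericin-B as standard.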
row,Compound,zone of inhibition at 50 µg/mL [mm]
1,CCOC(=O)c1cnn(-c2nc(-c3ccc(OC)cc3)c(C#N)c(=O)n2C)c1N,13
2,Cn1c(NN)nc(-c2ccccc2F)c(C#N)c1=O,14

# Test system: Aspergillus niger
# Assay: Antimicrobial activity against Aspergillus niger at 100 ug/ml by paper disc method
# Format: functional
# Details: read-out: IZ
# Outline: as §2
row,Compound,zone of inhibition at 100 µg/mL [mm]
1,CCOC(=O)c1cnn(-c2nc(-c3ccc(OC)cc3)c(C#N)c(=O)n2C)c1N,20.7
2,Cn1c(NN)nc(-c2ccccc2F)c(C#N)c1=O,19.6

# Test system: Metaphire posthuma
# Assay: Anthelmintic activity against Pheretima posthuma assessed as time taken for parasite death at 0.5% w/v
# Format: functional
# Details: not given
# Outline: (§3)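 Earthworms (Pheretima posthuma, spelled Perituma posthuma in text) exposed to test compounds at 0.1, 0.2 and 0.5% w/v. Albendazole served as standard, with an untreated control. Paralysis was recorded as the time until worms became motionless, then time to death was recorded, in minutes. Each value is the mean of three determinations with S.D.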
row,Compound,Time [min]
1,CCOC(=O)c1cnn(-c2nc(-c3ccc(OC)cc3)c(C#N)c(=O)n2C)c1N,57.93
2,Cn1c(NN)nc(-c2ccccc2F)c(C#N)c1=O,61.02

# Test system: Candida albicans
# Assay: Antimicrobial activity against Candida albicans at 25 ug/ml by paper disc method
# Format: functional
# Details: read-out: IZ
# Outline: as §2
row,Compound,zone of inhibition at 25 µg/mL [mm]
1,CCOC(=O)c1cnn(-c2nc(-c3ccc(OC)cc3)c(C#N)c(=O)n2C)c1N,9.62
2,Cn1c(NN)nc(-c2ccccc2F)c(C#N)c1=O,11.8

# Test system: Pseudomonas aeruginosa
# Assay: Antimicrobial activity against Pseudomonas aeruginosa at 25 ug/ml by agar plate diffusion technique
# Format: functional
# Details: read-out: IZ
# Outline: as §1
row,Compound,zone of inhibition at 25 µg/mL [mm]
1,CCOC(=O)c1cnn(-c2nc(-c3ccc(OC)cc3)c(C#N)c(=O)n2C)c1N,8.21
2,Cn1c(NN)nc(-c2ccccc2F)c(C#N)c1=O,9

# Test system: Staphylococcus aureus
# Assay: Antimicrobial activity against Staphylococcus aureus at 100 ug/ml by agar plate diffusion technique
# Format: functional
# Details: read-out: IZ
# Outline: as §1
row,Compound,zone of inhibition at 100 µg/mL [mm]
1,CCOC(=O)c1cnn(-c2nc(-c3ccc(OC)cc3)c(C#N)c(=O)n2C)c1N,18.6
2,Cn1c(NN)nc(-c2ccccc2F)c(C#N)c1=O,22.2

# Test system: not listed separately
# Assay: Antioxidant activity assessed as nitric oxide radical scavenging activity after 150 mins
# Format: functional
# Details: not given
# Outline: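 10 mM sodium nitroprusside (4 mL), PBS pH 7.4 (1 mL) and sample or ascorbic acid in DMSO (1 mL, 12.5–100 µg/mL), incubated 150 min at 25 °C. Nitrite detected with sulphanilic acid (5 min) then naphthylethylenediamine (30 min, diffused light). Read at […]. Triplicate. % inhibition = [1 − (Vt/Vc)] × 100. IC50 derived from it.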
row,Compound,IC50 [µg/mL]
1,CCOC(=O)c1cnn(-c2nc(-c3ccc(OC)cc3)c(C#N)c(=O)n2C)c1N,79
2,Cn1c(NN)nc(-c2ccccc2F)c(C#N)c1=O,60

# Test system: Bacillus subtilis
# Assay: Antimicrobial activity against Bacillus subtilis at 100 ug/ml by agar plate diffusion technique
# Format: functional
# Details: read-out: IZ
# Outline: as §1
row,Compound,zone of inhibition at 100 µg/mL [mm]
1,CCOC(=O)c1cnn(-c2nc(-c3ccc(OC)cc3)c(C#N)c(=O)n2C)c1N,18.1
2,Cn1c(NN)nc(-c2ccccc2F)c(C#N)c1=O,21.6

# Test system: Escherichia coli
# Assay: Antimicrobial activity against Escherichia coli at 100 ug/ml by agar plate diffusion technique
# Format: functional
# Details: read-out: IZ
# Outline: as §1
row,Compound,zone of inhibition at 100 µg/mL [mm]
1,CCOC(=O)c1cnn(-c2nc(-c3ccc(OC)cc3)c(C#N)c(=O)n2C)c1N,17.4
2,Cn1c(NN)nc(-c2ccccc2F)c(C#N)c1=O,15.3

# Test system: not listed separately
# Assay: Antioxidant activity assessed as inhibition of lipid peroxidation using egg lecithin liposomes incubated for 1 hr
# Format: functional
# Details: not given
# Outline: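 Egg lecithin (3 mg/mL, phosphate buffer pH 7.4) sonicated 10 min to form liposomes. Sample or ascorbic acid (12.5–100 µg/mL) added. Peroxidation induced with FeCl3 and L-ascorbic acid, 1 h at 37 °C. Stopped with HCl/TCA/TBA/BHA, boiled 15 min, centrifuged, supernatant read at 532 nm. Triplicate. % inhibition vs control. IC50 derived.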
row,Compound,IC50 [µg/mL]
1,CCOC(=O)c1cnn(-c2nc(-c3ccc(OC)cc3)c(C#N)c(=O)n2C)c1N,68
2,Cn1c(NN)nc(-c2ccccc2F)c(C#N)c1=O,43

# Test system: not listed separately
# Assay: Antioxidant activity assessed as potassium ferricyanide ion reducing power after 20 mins
# Format: functional
# Details: not given
# Outline: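 Oyaizu method. Samples or ascorbic acid in DMF (12.5–100 µg/mL) mixed with 0.2 M phosphate buffer pH 6.6 and 1% potassium ferricyanide, 20 min at 50 °C. 10% TCA added, centrifuged. Supernatant mixed with water and 0.1% FeCl3, read at 700 nm. % = [(Vt/Vc) − 1] × 100. IC50 derived.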
row,Compound,IC50 [µg/mL]
1,CCOC(=O)c1cnn(-c2nc(-c3ccc(OC)cc3)c(C#N)c(=O)n2C)c1N,59
2,Cn1c(NN)nc(-c2ccccc2F)c(C#N)c1=O,50

# Test system: Escherichia coli
# Assay: Antimicrobial activity against Escherichia coli at 50 ug/ml by agar plate diffusion technique
# Format: functional
# Details: read-out: IZ
# Outline: as §1
row,Compound,zone of inhibition at 50 µg/mL [mm]
1,CCOC(=O)c1cnn(-c2nc(-c3ccc(OC)cc3)c(C#N)c(=O)n2C)c1N,14.7
2,Cn1c(NN)nc(-c2ccccc2F)c(C#N)c1=O,13.5

# Test system: Metaphire posthuma
# Assay: Anthelmintic activity against Pheretima posthuma assessed as time taken for complete parasite paralysis at 0.2% w/v
# Format: functional
# Details: not given
# Outline: (§4)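 Earthworms (Pheretima posthuma) exposed to test solutions at 0.1, 0.2 and 0.5% w/v; time in minutes to complete paralysis (worms motionless) recorded. Albendazole as standard. Mean of three determinations ± S.D.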
row,Compound,Time [min]
1,CCOC(=O)c1cnn(-c2nc(-c3ccc(OC)cc3)c(C#N)c(=O)n2C)c1N,49.46
2,Cn1c(NN)nc(-c2ccccc2F)c(C#N)c1=O,51.34

# Test system: Metaphire posthuma
# Assay: Anthelmintic activity against Pheretima posthuma assessed as time taken for parasite death at 0.1% w/v
# Format: functional
# Details: not given
# Outline: as §3
row,Compound,Time [min]
1,CCOC(=O)c1cnn(-c2nc(-c3ccc(OC)cc3)c(C#N)c(=O)n2C)c1N,67.41
2,Cn1c(NN)nc(-c2ccccc2F)c(C#N)c1=O,68.45

# Test system: Staphylococcus aureus
# Assay: Antimicrobial activity against Staphylococcus aureus at 25 ug/ml by agar plate diffusion technique
# Format: functional
# Details: read-out: IZ
# Outline: as §1
row,Compound,zone of inhibition at 25 µg/mL [mm]
1,CCOC(=O)c1cnn(-c2nc(-c3ccc(OC)cc3)c(C#N)c(=O)n2C)c1N,10.1
2,Cn1c(NN)nc(-c2ccccc2F)c(C#N)c1=O,13.6

# Test system: Staphylococcus aureus
# Assay: Antimicrobial activity against Staphylococcus aureus at 50 ug/ml by agar plate diffusion technique
# Format: functional
# Details: read-out: IZ
# Outline: as §1
row,Compound,zone of inhibition at 50 µg/mL [mm]
1,CCOC(=O)c1cnn(-c2nc(-c3ccc(OC)cc3)c(C#N)c(=O)n2C)c1N,15.1
2,Cn1c(NN)nc(-c2ccccc2F)c(C#N)c1=O,17.3

# Test system: Metaphire posthuma
# Assay: Anthelmintic activity against Pheretima posthuma assessed as time taken for complete parasite paralysis at 0.1% w/v
# Format: functional
# Details: not given
# Outline: as §4
row,Compound,Time [min]
1,CCOC(=O)c1cnn(-c2nc(-c3ccc(OC)cc3)c(C#N)c(=O)n2C)c1N,52.09
2,Cn1c(NN)nc(-c2ccccc2F)c(C#N)c1=O,54.93

# Test system: Bacillus subtilis
# Assay: Antimicrobial activity against Bacillus subtilis at 50 ug/ml by agar plate diffusion technique
# Format: functional
# Details: read-out: IZ
# Outline: as §1
row,Compound,zone of inhibition at 50 µg/mL [mm]
1,CCOC(=O)c1cnn(-c2nc(-c3ccc(OC)cc3)c(C#N)c(=O)n2C)c1N,14
2,Cn1c(NN)nc(-c2ccccc2F)c(C#N)c1=O,15.7

# Test system: Metaphire posthuma
# Assay: Anthelmintic activity against Pheretima posthuma assessed as time taken for parasite death at 0.2% w/v
# Format: functional
# Details: not given
# Outline: as §3
row,Compound,Time [min]
1,CCOC(=O)c1cnn(-c2nc(-c3ccc(OC)cc3)c(C#N)c(=O)n2C)c1N,63.37
2,Cn1c(NN)nc(-c2ccccc2F)c(C#N)c1=O,65.43

# Test system: Candida albicans
# Assay: Antimicrobial activity against Candida albicans at 100 ug/ml by paper disc method
# Format: functional
# Details: read-out: IZ
# Outline: as §2
row,Compound,zone of inhibition at 100 µg/mL [mm]
1,CCOC(=O)c1cnn(-c2nc(-c3ccc(OC)cc3)c(C#N)c(=O)n2C)c1N,19.8
2,Cn1c(NN)nc(-c2ccccc2F)c(C#N)c1=O,19.2

# Test system: Aspergillus niger
# Assay: Antimicrobial activity against Aspergillus niger at 25 ug/ml by paper disc method
# Format: functional
# Details: read-out: IZ
# Outline: as §2
row,Compound,zone of inhibition at 25 µg/mL [mm]
1,CCOC(=O)c1cnn(-c2nc(-c3ccc(OC)cc3)c(C#N)c(=O)n2C)c1N,11.6
2,Cn1c(NN)nc(-c2ccccc2F)c(C#N)c1=O,11.1

# Test system: Pseudomonas aeruginosa
# Assay: Antimicrobial activity against Pseudomonas aeruginosa at 100 ug/ml by agar plate diffusion technique
# Format: functional
# Details: read-out: IZ
# Outline: as §1
row,Compound,zone of inhibition at 100 µg/mL [mm]
1,CCOC(=O)c1cnn(-c2nc(-c3ccc(OC)cc3)c(C#N)c(=O)n2C)c1N,16.1
2,Cn1c(NN)nc(-c2ccccc2F)c(C#N)c1=O,15.4

# Test system: Candida albicans
# Assay: Antimicrobial activity against Candida albicans at 50 ug/ml by paper disc method
# Format: functional
# Details: read-out: IZ
# Outline: as §2
row,Compound,zone of inhibition at 50 µg/mL [mm]
1,CCOC(=O)c1cnn(-c2nc(-c3ccc(OC)cc3)c(C#N)c(=O)n2C)c1N,12.6
2,Cn1c(NN)nc(-c2ccccc2F)c(C#N)c1=O,17

# Test system: Escherichia coli
# Assay: Antimicrobial activity against Escherichia coli at 25 ug/ml by agar plate diffusion technique
# Format: functional
# Details: read-out: IZ
# Outline: as §1
row,Compound,zone of inhibition at 25 µg/mL [mm]
1,CCOC(=O)c1cnn(-c2nc(-c3ccc(OC)cc3)c(C#N)c(=O)n2C)c1N,10.5
2,Cn1c(NN)nc(-c2ccccc2F)c(C#N)c1=O,9.85

# Test system: not listed separately
# Assay: Antiinflammatory activity assessed as inhibition of albumin denaturation at 100 ug/ml by UV-visible spectrophotometry
# Format: functional
# Details: not given
# Outline: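 Compounds dissolved in minimal DMF, diluted in PBS pH 7.4 (final DMF <2.5%). 1 mL test solution (100 µg/mL) plus 1 mL 1% albumin in PBS, 15 min at 27 ± 1 °C, then heated 10 min at 60 ± 1 °C. After cooling, turbidity read at 660 nm. % inhibition = [(Vt/Vc) − 1] × 100 against a no-drug control. Triplicate, averaged. Diclofenac standard.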
row,Compound,inhibition [%]
1,CCOC(=O)c1cnn(-c2nc(-c3ccc(OC)cc3)c(C#N)c(=O)n2C)c1N,13.6
2,Cn1c(NN)nc(-c2ccccc2F)c(C#N)c1=O,42.1

# Test system: Pseudomonas aeruginosa
# Assay: Antimicrobial activity against Pseudomonas aeruginosa at 50 ug/ml by agar plate diffusion technique
# Format: functional
# Details: read-out: IZ
# Outline: as §1
row,Compound,zone of inhibition at 50 µg/mL [mm]
1,CCOC(=O)c1cnn(-c2nc(-c3ccc(OC)cc3)c(C#N)c(=O)n2C)c1N,10.2
2,Cn1c(NN)nc(-c2ccccc2F)c(C#N)c1=O,13.8

# Test system: Metaphire posthuma
# Assay: Anthelmintic activity against Pheretima posthuma assessed as time taken for complete parasite paralysis at 0.5% w/v
# Format: functional
# Details: not given
# Outline: as §4
row,Compound,Time [min]
1,CCOC(=O)c1cnn(-c2nc(-c3ccc(OC)cc3)c(C#N)c(=O)n2C)c1N,45.02
2,Cn1c(NN)nc(-c2ccccc2F)c(C#N)c1=O,48.77
